Results as given in ChEMBL document CHEMBL1155452, “Oncocin (VDKPPYLPRPRPPRRIYNR-NH2): a novel antibacterial peptide optimized against gram-negative human pathogens” (J Med Chem, 2010).

How the values were obtained:
Escherichia coli = test: Antibacterial activity against Escherichia coli BL21 AI after 20 hrs by broth microdilution assay; type: functional
Procedure, shortened: (§1)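 Nutrient-broth overnight cultures diluted in 1% TSB; E. coli BL21AI 7.5 × 10^5 cells/well, M. luteus ATCC 10240 2 × 10^6 cells/well. Peptides serially 2-fold diluted in 1% TSB from 128 to typically 0.5 μg/mL. Incubation at 37 °C; A595 read after 20 ± 2 h. MIC is the lowest concentration with absorbance not above medium only. Triplicate.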

Micrococcus luteus = test: Antibacterial activity against Micrococcus luteus ATCC 10240 after 20 hrs by broth microdilution assay; type: functional; details: ATCC 10240, 20 h; procedure, shortened: as §1

MIC (Escherichia coli): 8 mg/L
MIC (Micrococcus luteus): 16 mg/L
Substance: H-VDKPPYLPRPRPPRRIYNRN-OH
